# The EternaBench riboswitch data
# Test system: MS2 coat protein
# Assay: apparent Kd, MS2 coat protein; higher = weaker binding; RNA-MaP array; FMN 200 µM where present
# How it was run: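 Stalled E. coli RNA polymerase produced the designs on Illumina sequencing-chip clusters. SNAP-549-labelled MS2 coat protein was added from 0.7 or 1.5 nM, doubling to 3 µM, without and then with constant ligand, in 100 mM Tris-HCl pH 7.5, 80 mM KCl, 4 mM MgCl2, BSA, DTT, yeast tRNA and Tween-20. The apparent Kd is the median of filtered per-cluster fits of green signal normalised to red-channel RNA signal and control-cluster median Fmax.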
# [1] = designed as: OFF switch for flavin mononucleotide, no ligand
# [2] = ligand present: flavin mononucleotide, designed as: OFF switch for flavin mononucleotide
# [3] = designed as: ON switch for flavin mononucleotide, no ligand
# [4] = ligand present: flavin mononucleotide, designed as: ON switch for flavin mononucleotide
sequence,measurement,setting,value
UCCAGAUCGCGAGGUAGGAGUAGCAGAAGGCGACCGGUGCCAGAUGACAUGAGGAUCACCCAUGUCGAGGAUAUGCUACAGAAU,apparent Kd,[1],6.49 nM
same,apparent Kd,[2],13.2 nM
CUAAUGUGAGGAUAUGGUGUUGAUCACAGGAAGGAGAUUCUCCAGAAGGCACAUGAGGAUCACCCAUGUAGUGA,apparent Kd,[1],163 nM
same,apparent Kd,[2],142 nM
UGUAACCUAGGAUAUACAUGAGGAUCACCCAUGUAAUGUAGUAUAGUGUGUGUGAGGUGUAGAAGGAGGGAUGU,apparent Kd,[1],79.5 nM
same,apparent Kd,[2],125 nM
CAGAGGAUGUAAGGAUAUCGUCAGGAAUACUGACGAGAAGGUACAUGAGGAUCACCCAUGUAACUCUAAUAAUAAUAACCUCUG,apparent Kd,[1],12.6 nM
same,apparent Kd,[2],16.4 nM
CGUAGGAUCCAGAAGGCAUGAACAUGAGGAUCACCCAUGUCAAUAGACAUGAGGAUAUGGAUCCUACGAAAAGUGCGAAAGCAC,apparent Kd,[3],31.8 nM
same,apparent Kd,[4],5.94 nM
UAUCCGCUAGGAUAUACUAUAUUGUCCUCGUGAGUGAUGCUACAUGAGGAUCACCCAUGUAGAAGGAGCGCGUG,apparent Kd,[1],27.3 nM
same,apparent Kd,[2],30.6 nM
GGACGUGUCGUUUACAUGAGGAUCACCCAUGUCGAUAGACAUGAGGAUAUGGAUCCGAAUCGGAUCCAGAAGGCAUGCACGUCC,apparent Kd,[3],260 nM
same,apparent Kd,[4],26.8 nM
CCUCCGUAUUAGGAUAUCGUCCCGGAAACGGGACGAGAAGGAAUAACAUGAGGAUCACCCAUGUUAACGUGAUG,apparent Kd,[1],18.8 nM
same,apparent Kd,[2],46.7 nM
GCCGGUUACACAGGAUAUCCCAUGUCGACGGCGACAUGAGGAUCACCCAUGUCCUGGACGGGUUAGGAGAAGGGUGUAAAAUGC,apparent Kd,[3],110 nM
same,apparent Kd,[4],51.8 nM
AACUUGCGCACAGGAUAUCCACGGAGCGGACGUGGAGAAGGGUGACAUGAGGAUCACCCAUGUACGUAAGUCUGGAUCACUUCC,apparent Kd,[3],116 nM
same,apparent Kd,[4],42.3 nM
AAACACGGACAUGAGGAUCACCCAUGUGGCGAAAGCCUUGGGAGAAGGCCGAUUGCAAAGCAAUCGGAGGAUAUUCGUACCGUG,apparent Kd,[3],237 nM
same,apparent Kd,[4],13.8 nM
AUAUAGUCAGGAUAUCGAAGUGAGUGUUGGUGGGUAAGGUACGAGAAGGGACAUGAGGAUCACCCAUGUAGGAA,apparent Kd,[1],59.7 nM
same,apparent Kd,[2],44.1 nM
ACAUGAUCAGGAUAUACAUGAGGAUCACCCAUGUUUAUCAAAAAAGGGCCUUCUACAUGUAGAAGGGAUCUUGU,apparent Kd,[1],14.8 nM
same,apparent Kd,[2],15.1 nM
UAUAUAAUAAGAGCUGGACUUCAAACAUGAGGAUCACCCAUGUAGGAUAUCAGCACGAUAAGUGCUGAGAAGGACAACCAGCUC,apparent Kd,[1],16.5 nM
same,apparent Kd,[2],16.8 nM
AUUGUGUUAGGAUAUGCUUAUGCUGGGUAGUCCAGUAUGGAGUAGAAGGGACAUGAGGAUCACCCAUGUGCUCA,apparent Kd,[1],20.9 nM
same,apparent Kd,[2],21.2 nM
UUGGUACAUGAGGAUCACCCAUGUGGGUCGGUCGCAGGAUAUGCCCGUGGGCGCUUGCGGGCAGAAGGGUGCCGUA,apparent Kd,[3],392 nM
same,apparent Kd,[4],102 nM
CCAGAGAUAUGAGGAUAUCGAGUGGAAUACACUCGAGAAGGCAUGUGAAAACAUGAGGAUCACCCAUGUAUGAUCUACUCUGGA,apparent Kd,[3],52.2 nM
same,apparent Kd,[4],24.4 nM
UCGUGGUUAGGAUAUACAUGAGGAUCACCCAUGUGUGGCAGGGAGCGCCGACGGGCUUGUAGAAGGGAUGCGCA,apparent Kd,[1],40.4 nM
same,apparent Kd,[2],39.6 nM
CCUAAGGACACAGGAUAUAGCGUGGUGGGUGGGCUCCAACGACGAGCGGCGCUAGAAGGGUGACCACAUGAGGAUCACCCAUGU,apparent Kd,[3],668 nM
same,apparent Kd,[4],205 nM
AACUGACAUGAGGAUCACCCAUGUCAGGAUAUGACAUCGAAAAUAAAAUAAAUCGUUGUCAGAAGGGACAUGGG,apparent Kd,[1],21.4 nM
same,apparent Kd,[2],19.3 nM
GUCAGCUCGUGAGGAUAUACAUGUGCUGGAGACAGCACUAAAGUUUUCACAUGAGGAUCACCCAUGUAGAAGGCACGAGCUGAU,apparent Kd,[1],15.4 nM
same,apparent Kd,[2],36 nM
GCAGCACUUUAAAACAUGAGGAUCACCCAUGUCGAUUGUUAUGAGGAUAUGCAUCGGAUGAAGAUGCAGAAGGCAUUGUGCUGC,apparent Kd,[3],7.36 nM
same,apparent Kd,[4],6.23 nM
UUUAUACAUGAGGAUCACCCAUGUUAGGAUAUGGCUUUAAUGCCGCCGUCAUUAUCCGCCAGAAGGGACGUGUC,apparent Kd,[1],32.2 nM
same,apparent Kd,[2],30.4 nM
UCGCUGCGAGGAUAUACAUGAGGAUCACCCAUGUACGGGUCCGGGUUUGAGUUGAUGAGUAGAAGGCGCAGUGA,apparent Kd,[1],94.7 nM
same,apparent Kd,[2],86.1 nM
GUGCCUUGGGAGAAGGCCGAUAGCAAAGCUAUCGGAGGAUAUCCAUACCGGAAACGGACAUGAGGAUCACCCAUGUGGCACAAA,apparent Kd,[3],16.3 nM
same,apparent Kd,[4],7.6 nM
GUCAGGUGAGGAUAUACGCGGCUGACGAAACGUUAUACCGAGUAGAAGGCACAUGAGGAUCACCCAUGUUCGGG,apparent Kd,[1],109 nM
same,apparent Kd,[2],59.6 nM
UAUAAUUAGUAGAAGGACGGAGAGUAAGAAGUCGUAGGAUAUACAUAAGACAUGAGGAUCACCCAUGUGUGUAUGUUGGGUAGG,apparent Kd,[1],6.76 nM
same,apparent Kd,[2],6.7 nM
CGCUGGUGAGGAUAUGGGUGUGGUUACAUGAGGAUCACCCAUGUGGUGUCGCGCGUGGGUCCAGAAGGCGCGGGUG,apparent Kd,[1],246 nM
same,apparent Kd,[2],170 nM
AUCUCAGGACGAGGAUAUCAAUACAUGAGGAUCACCCAUGUAUGACUACUGUGAUCCUUUAAGGCUGAGAAGGCGUCCCAAAUG,apparent Kd,[1],20.2 nM
same,apparent Kd,[2],60.8 nM
UGUUGUUCCGCAGGAUAUGUAUUGGAUUACAAUACAGAAGGGCGAUAACAUGAGGAUCACCCAUGUGUGGACAAUAAGGAAGAG,apparent Kd,[3],708 nM
same,apparent Kd,[4],67.1 nM
UUCGGACUAUCAGGAUAUGGUGUAGCCUAGUAAAGGACAUGAGGAUCACCCAUGUACCAUUGGUGCCAGAAGGGAUGAUCCUAC,apparent Kd,[3],141 nM
same,apparent Kd,[4],55.3 nM
GUGUGCAGAGGAUAUACAGAGGAAAAGAAGAAAGAAGAGGGACAUGAGGAUCACCCAUGUAGAAGGCUGAGUGU,apparent Kd,[1],33.9 nM
same,apparent Kd,[2],35.2 nM
UACUAAAAGGAGGAUAUCGUAUCGGAGACGAUACGAGAAGGCUUAACAUGAGGAUCACCCAUGUUCUUCAAUAU,apparent Kd,[1],15.8 nM
same,apparent Kd,[2],18.2 nM
GUUUCACAUGAGGAUCACCCAUGUGAGGAUAUCUAUUUGUUAACCGUAGUUAAUAGAUAGAGAAGGCGCGUGAU,apparent Kd,[1],69 nM
same,apparent Kd,[2],74.5 nM
GCACGACAUGUAGGAUAUCGAGCGCCGGGCGCUCGAGAAGGACAUGAGGAUCACCCAUGUAUUCUGAGUGACCGAGGUCGAUGC,apparent Kd,[1],31.2 nM
same,apparent Kd,[2],180 nM
ACGGCAGUCGAAGGAUAUGGUUACAUGAGGAUCACCCAUGUCUAGGGUCUAAUUAGGUAUAAUUACCAGAAGGUCGAAGGCCUA,apparent Kd,[1],90.5 nM
same,apparent Kd,[2],123 nM
UUUAUUUCGGCAGGAUAUACAUGUAUAUAUAUUCCUUCAUAUCUUAUUACAUGAGGAUCACCCAUGUAGAAGGGCCUUCUUCUC,apparent Kd,[1],38.4 nM
same,apparent Kd,[2],42.1 nM
UUGGACGUCGUAGGAUAUGUAGGAUAUUCCUACAUGAGGAUCACCCAUGUUGACAUGGAAGAAGGACAGAAGGGCGAUGUCCAU,apparent Kd,[3],352 nM
same,apparent Kd,[4],5.27 nM
GGCUAGUGAGGAUAUACGUGCACUCCUCAGUCGCCAGUCGGACAUGAGGAUCACCCAUGUAGAAGGUAUCGGCA,apparent Kd,[1],27.8 nM
same,apparent Kd,[2],30.2 nM
GGACAUUUACAGAAGGGCAAGUUAGAUAGUGAAUAUUUAGAUCUGACUUGCAGGAUAUGUUGAACAUGAGGAUCACCCAUGUCC,apparent Kd,[3],13.7 nM
same,apparent Kd,[4],10.8 nM
CCCGCAACAUGAGGAUCACCCAUGUAGGAUAUCGCUAUUGUAAUCAUGAAACAUGAUUACAAUAGCGAGAAGGACAUAUGCGGG,apparent Kd,[1],6.77 nM
same,apparent Kd,[2],10.4 nM
UGAGGACAUGAGGAUCACCCAUGUAGGCCACAAUCAGGAUAUGCAUUAAGGUACCUAAGAGUAGAAGGGAUUCGAG,apparent Kd,[3],82.1 nM
same,apparent Kd,[4],75.6 nM
UUGAAUUGAAACAUGAGGAUCACCCAUGUGUCAUAAUUGACAUAGGAUAUGCUUAUACUUUUAAAGCAGAAGGAUGACGAUACU,apparent Kd,[3],23.8 nM
same,apparent Kd,[4],8.8 nM
CUCGUGUCAGGAUAUGGAAGGCCGUUUGAUUAACGAGGGUACUAGAAGGGACAUGAGGAUCACCCAUGUAAAAA,apparent Kd,[1],37.7 nM
same,apparent Kd,[2],57.6 nM
AAAAAACAUGAGGAUCACCCAUGUCAGGAUAUCUGUAUUCAAUCCUCGGAUUGAAUACAGAGAAGGGACAUGGA,apparent Kd,[1],42 nM
same,apparent Kd,[2],22.8 nM
AGAUCGAGUGUGAGGAUAUUGACCGGACGACCCAUCGAGAAGGCACAUGAGGAUCACCCAUGUGAUUCGGUUUA,apparent Kd,[1],15.2 nM
same,apparent Kd,[2],32.5 nM
AAAAAUGGAGGAUAUACAUGAGGAUCACCCAUGUGUGGCUAUACUAUGUGCUCGUCAGGUAGAAGGCCAAAAAA,apparent Kd,[1],31.2 nM
same,apparent Kd,[2],59.2 nM
CGAUAUACGACGGACGGAAACGUACAUGAGGAUCACCCAUGUAGAAGGCGAUCCGCAACGCGGAUUGAGGAUAUAUAGUAUACA,apparent Kd,[1],20.7 nM
same,apparent Kd,[2],14.6 nM
CUUAUGUCAGGAUAUCAGUAGUAAAAAAAAAAAAUUACUACUGAGAAGGGACAUGAGGAUCACCCAUGUCCAUU,apparent Kd,[1],30.9 nM
same,apparent Kd,[2],31.2 nM
UGUUGUAUUACAGGAUAUCUAUUAGGUUUAUUUAGAGAAGGGUAUUCACAUGAGGAUCACCCAUGUAUAUACGAGGAAGUUGUG,apparent Kd,[3],56.2 nM
same,apparent Kd,[4],63.3 nM
GGAGCCGGCCUAGGAUAUUUCAUAAUAUUACAUGAGGAUCACCCAUGUAGGCCAGAAGGCCUUGGGAAGAAGGAGGUCGGCUCC,apparent Kd,[3],42.6 nM
same,apparent Kd,[4],15.9 nM
UUUGGGCCUGUGAGGAUAUGCCCGGGUAAAUUUGGGCAGAAGGCACAUGAGGAUCACCCAUGUAAGGGCCCGGG,apparent Kd,[1],31.5 nM
same,apparent Kd,[2],21.4 nM
AAUAACAGAGGAUAUACUAUUUUAUGUGUUUAUUGUUUUGAACAUGAGGAUCACCCAUGUAGAAGGCUGAGUAA,apparent Kd,[1],30.2 nM
same,apparent Kd,[2],38 nM
UUAUACGUUGAGGAUAUGCGAAUAAGUAUAGUUGCAGAAGGCGAUACAUGAGGAUCACCCAUGUUCAUGGACAU,apparent Kd,[1],126 nM
same,apparent Kd,[2],180 nM
AGUAACAGAGGAUAUACUAUUUUAUGUGUUUGUUAUUUUGAACAUGAGGAUCACCCAUGUAGAAGGCUGAAUAA,apparent Kd,[1],25 nM
same,apparent Kd,[2],26 nM
UGUAUGGACAGAGGAUAUGCCGAUAGGAUCUACUAUCGAAGAAUCCUCACAUGAGGAUCACCCAUGUAGAAGGCUGUCCAUACU,apparent Kd,[1],25.3 nM
same,apparent Kd,[2],150 nM
